Published values pooled from the literature.
Protocols differ between the studies behind these lines.
Target: NUAK family SNF1-like kinase 2 (NUAK2, Homo sapiens, UniProt Q9H093)
One construct used (Q9H093 1-628): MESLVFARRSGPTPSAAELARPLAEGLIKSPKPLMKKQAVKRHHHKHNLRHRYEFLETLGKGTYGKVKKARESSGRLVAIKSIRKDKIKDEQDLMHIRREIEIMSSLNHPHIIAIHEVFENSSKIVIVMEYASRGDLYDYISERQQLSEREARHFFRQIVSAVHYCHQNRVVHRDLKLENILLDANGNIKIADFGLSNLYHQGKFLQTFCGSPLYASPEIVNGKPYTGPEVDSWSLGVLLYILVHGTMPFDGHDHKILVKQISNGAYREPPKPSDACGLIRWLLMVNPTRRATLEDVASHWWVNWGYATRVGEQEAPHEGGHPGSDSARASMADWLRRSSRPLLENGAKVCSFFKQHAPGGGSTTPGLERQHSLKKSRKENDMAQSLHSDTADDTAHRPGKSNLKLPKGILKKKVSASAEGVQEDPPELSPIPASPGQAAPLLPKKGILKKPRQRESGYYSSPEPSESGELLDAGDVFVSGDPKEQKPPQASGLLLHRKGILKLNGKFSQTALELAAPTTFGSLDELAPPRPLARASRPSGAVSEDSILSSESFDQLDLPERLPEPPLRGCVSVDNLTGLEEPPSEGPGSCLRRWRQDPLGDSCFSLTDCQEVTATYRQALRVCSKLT

Structure (SMILES) | assay | conditions | remaining binding
C[C@@H]1CN(c2ccc3ncc(-c4ccc5[nH]nc(C6CC6)c5c4)n3n2)C[C@H](C)O1 | binding, competition with immobilised ligand | 0.5 µM | 58%
CO[C@@H](C)c1c(Nc2ccc([C@@H](N(C)C(=O)C3CCS(=O)(=O)CC3)C(F)(F)F)cc2)cnc2cc(Cl)nn12 | cell-free assay, competition with immobilised ligand | 1 µM | 100%
CN(C)c1nccc(-c2cnn3ncccc23)n1 | binding | 1 µM | 100%
Cc1c(NC(=O)c2cc(C(N)=O)nc3cc(F)ccc23)c(C(F)(F)F)nn1Cc1ccc(C#N)cc1 | cell-free assay, competition with immobilised ligand | 1 µM | 83%
O=C(NCCCN1CCOCC1)c1ccc(Nc2ncc(Cl)c(-c3ccc(Cl)s3)n2)cc1 | binding, competition with immobilised ligand | 1 µM | 0.85%
CCCCN(CCCC)C(=O)CN1C[C@@H](c2cc(OC)c3c(c2)OCO3)[C@H](C(=O)O)[C@H]1CC(C)(C)CCC | cell-free assay, competition with immobilised ligand | 1 µM | 100%
C[C@@H]1CCN(c2nccc(-c3cnn4ncccc34)n2)C1 | binding | 1 µM | 74%
CNC(=O)[C@@H]1CC[C@@H](n2c(-c3ccc4cnccc4c3)nc3ccc(C(=O)NCc4cccc(C(N)=O)c4)cc32)C1 | binding, competition with immobilised ligand | 1 µM | 100%
N#Cc1ccccc1CSc1nnc2c(n1)[nH]c1ccccc12 | binding, competition with immobilised ligand | 10 µM | 93%
O=C(c1ccc(Nc2nccc(-c3cc4ccccc4s3)n2)cc1)N1CCC(N2CCCC2)CC1 | binding, competition with immobilised ligand | 1 µM | 7.6%
CN(C)c1ncc(F)c(-c2cnn3ncccc23)n1 | binding | 1 µM | 80%
COc1cccc(CNC(=O)c2nc3scc(COCc4ccc(C(=O)O)cc4)c3c(=O)[nH]2)c1 | cell-free assay, competition with immobilised ligand | 1 µM | 76.4%
O=C(Nc1c[nH]nc1C(=O)NC1CCNCC1)c1cc(F)cc(F)c1 | binding, competition with immobilised ligand | 1 µM | 100%
CC1CCCN1c1nccc(-c2cnn3ncccc23)n1 (stereo not shown) | binding | 1 µM | 85%
C[C@H](NC(=O)c1cnc2n1[C@](C)(Cc1ccc(C#N)cc1)C(=O)N2c1cc(Cl)c(F)c(Cl)c1)C(=O)NC1(c2ccccn2)CC1 | cell-free assay, competition with immobilised ligand | 1 µM | 100%
N[C@H]1CCN(c2nccc(-c3cnn4ncccc34)n2)C1 | binding | 1 µM | 100%
COc1cc(-c2cn(C3CCc4ccccc4N(CC(F)(F)F)C3=O)nn2)ccc1-n1ccc(C)n1 (stereo not shown) | cell-free assay, competition with immobilised ligand | 1 µM | 88%
O=C(c1ccc(Nc2ncc(Cl)c(-c3ccc(Cl)s3)n2)cc1)N1CCC(N2CCCC2)CC1 | binding, competition with immobilised ligand | 1 µM | 0.4%
COc1cnc(Nc2cccc(S(N)(=O)=O)c2)nc1N1CCN(c2ccccc2)C(=O)C1 | binding, competition with immobilised ligand | 1 µM | 54%
COc1ncc2cc3ccccc3nc2c1C#N | cell-free assay, competition with immobilised ligand | 5 µM | 100%
O=C(O)[C@H]1[C@H](Cn2nnc3ccccc3c2=O)CC[C@@H]1C(=O)c1ccc(OCCC2CCOCC2)cc1 | cell-free assay, competition with immobilised ligand | 1 µM | 100%
CC(C)(C)c1ccc(-c2nc(CBr)nn2-c2cccc(O)c2)cc1 | cell-free assay, competition with immobilised ligand | 10 µM | 74%
